Test results from paper PMC5953009 (Chemical Science, 2015).
Values after ≈ are worked out from the molar mass of the structure shown. Read-outs that look alike come from different tables or passages of the source. Marks after values point to notes of the source that are not given here. Values belong to the compound of their own block, whether it stands above or below them.

Experiments:
[1] = molecular target: T1, LecA (Pseudomonas aeruginosa, UniProt Q05097); assay: Isothermal titration calorimetry; type: binding
T1 sequence (Q05097 1-122): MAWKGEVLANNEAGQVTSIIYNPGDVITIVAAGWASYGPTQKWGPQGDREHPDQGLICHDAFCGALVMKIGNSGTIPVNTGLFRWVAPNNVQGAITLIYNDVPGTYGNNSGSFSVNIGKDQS

[2] = molecular target: LecB (Pseudomonas aeruginosa, UniProt Q9HYN5); assay: Isothermal titration calorimetry; type: binding
[3] = system: Pseudomonas aeruginosa PAO1; assay: Broth microdilution method; type: cell-based; conditions: standard 2-fold dilution assay, full LB medium
Procedure, shortened: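 Broth microdilution: 64 μM compound stocks in LB, sterile-filtered, diluted serially 1/2 in LB. PAO1 grown overnight in LB (37 °C, 180 rpm), diluted to OD600 0.022; 4 μL added to 150 μL sample (~5 × 10^5 CFU). Sterility, growth and polymyxin B (from 64 μg mL−1) controls. Incubated ~18 h at 37 °C, static. MTT (1 mg mL−1) added, 10 min RT. MIC = lowest concentration without visible growth by eye.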

[4] = system: Pseudomonas aeruginosa strain PAO1 biofilms; assay: Dispersal of already established biofilms; type: cell-based; conditions: 24 h
Procedure, shortened: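 PAO1 inoculum (LB overnight, washed, OD600 1) grown as biofilm 24 h at 37 °C, static, without compound, in 0.25% nutrient broth. Wells washed twice, then 0.25% broth with sterile-filtered test compound added (50 μM or stated concentration). After a further 24 h at 37 °C static, wells washed twice and stained 2.5–3 h with 0.5 mM WST-8/20 μM phenazine ethosulfate. A450 read; value is concentration giving complete dispersal.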

[5] = system: Pseudomonas aeruginosa PAO1; conditions: cited from earlier work
[6] = system: Pseudomonas aeruginosa strain PAO1; assay: Bacterial cell viability in the supernatant of the biofilm inhibition assay; type: cell-based; conditions: CFU counts in the biofilm supernatant and growth test in full medium
[7] = system: Pseudomonas aeruginosa strain PAO1 biofilms; assay: Biofilm inhibition; type: cell-based; conditions: 24 h growth, WST-8; compound alone
Procedure, shortened: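 PAO1 grown overnight in LB at 37 °C with 180 rpm shaking, washed in 0.25% (w/v) nutrient broth and normalised to OD600 1. Inoculated into 0.25% nutrient broth no. 2 containing sterile-filtered test compound at varied concentrations. Incubated 24–25 h at 37 °C, static, humid. Wells washed twice with water, stained 2.5–3 h at 37 °C with 0.5 mM WST-8 plus 20 μM phenazine ethosulfate in 0.25% broth. Supernatant A450 read.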

[8] = ITC, 20 mM Tris, 100 mM NaCl, 100 μM CaCl2, pH 7.5, 25 °C
[9] = ITC, 20 mM Tris, 100 mM NaCl, 100 μM CaCl2, pH 7.5, 25 °C, average of two runs

Chain of LecB (Q9HYN5 2-115 limits assumed): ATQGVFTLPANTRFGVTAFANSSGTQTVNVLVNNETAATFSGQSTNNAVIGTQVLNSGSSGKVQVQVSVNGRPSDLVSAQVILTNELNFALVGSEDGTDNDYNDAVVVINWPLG

Compound: CC(=O)N[C@H]1C(O)O[C@H](CO)[C@@H](O[C@@H]2O[C@@H](C)[C@@H](O)[C@@H](O)[C@@H]2O)[C@@H]1O[C@@H]1O[C@H](CO)[C@H](O)[C@H](O)[C@H]1O (stereo partly shown) [Le^a, Lewis^a trisaccharide]
Kd [2, 8]: 213 ± 2 nM | ΔG [2, 8]: –9.10 ± 0.02 kcal mol^–1 | ΔH [2, 8]: –8.35 ± 0.02 kcal mol^–1 | –TΔS [2, 8]: –0.74 ± 0.002 kcal mol^–1 | n (stoichiometry of the binding) [2, 9]: 1.08 ± 0.01 | r.p./nsugar (relative potency per fucoside) ([2]; KD(FucOCH3)/KD(ligand)/nFuc): 2

Compound: Polymyxin B
Dispersal of already established biofilms ([4]; compound at 10 μM): ∼70% dispersal @ 10 μM | MIC (minimal inhibitory concentration) ([5]; full medium): 2 μg mL^–1 ^f

Compound: NC[C@H]1O[C@H](O[C@H]2[C@H](O)[C@@H](O[C@H]3O[C@H](CO)[C@@H](O)[C@H](N)[C@H]3O)[C@H](N)C[C@@H]2N)[C@H](N)C[C@@H]1O [Tobramycin]
MBC (minimal bactericidal concentration under biofilm forming conditions) [6]: 0.5 µM (≈ 0.234 µg/mL) | MBC (minimal bactericidal concentration under biofilm forming conditions) ([6]; listed as tobramycin): bactericidal antibiofilm effect | Dispersal of already established biofilms ([4]; compound at 4 μM): 100% dispersal @ 4 μM | MIC (minimal inhibitory concentration) [5]: 1 μg mL^–1 ^g | MBIC (minimal biofilm inhibitory concentration) [7]: 0.5 µM

Continued, in another order:

ΔH [1, 8]: –10.6 ± 0.45 kcal mol^–1 | –TΔS [1, 8]: 4.0 kcal mol^–1 | n (stoichiometry of the binding) [1, 9]: 0.91 ± 0.03 | r.p./nGal (relative potency per galactoside) ([1]; KD(GalAG0 or GalBG0)/KD(ligand)/nGal): 0.2
Compound: O=[N+]([O-])c1ccc(O[C@@H]2O[C@H](CO)[C@H](O)[C@H](O)[C@H]2O)cc1 [NPG, 4-nitrophenyl-β-D-galactopyranoside]

MIC (minimal inhibitory concentration) [3]: >64 µM
Compound: (Ac-KKL)4(KFCxKI)2KHI [AcG2xK]
Dispersal of already established biofilms ([4]; compound at 50 μM): 100% dispersal
